Measured values from article PMC3702173 (Circulation research, 2013).
“Also recorded” adds a separate entry of the source.

Legend:
[1] = test system: classical CD14^++CD16^− monocytes; type: cell-based, human; settings: for Monocyte adhesion to P-selectin/ICAM-1 or P-selectin/VCAM-1: substance coimmobilized, LL37/MCP1 n=8, mLL37 n=3
[2] = test system: HUVEC; experiment: Transendothelial transport; type: cell-based, human; settings: for Effect on transendothelial LL37 transportation: pretreatment of HUVEC with inhibitor or enzyme
[3] = test system: murine monocytes (ICAM-1 or VCAM-1 binding); type: cell-based, mouse; settings: PMA 50ng/ml, MCP-1 50ng/ml, CRAMP 1µg/ml; ICAM-1-Fc or VCAM-1-Fc; n=5
Procedure, shortened: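 Mouse peripheral leukocytes exposed to PMA (50ng/ml), MCP-1 (50ng/ml) or CRAMP (1µg/ml) with ICAM-1-Fc or VCAM-1-Fc plus anti-Fc antibody; monocyte subsets gated by CD45, CD11b, CD115 and Gr1 staining; ligand binding read by flow cytometry; n=5.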

[4] = test system: classical monocytes; experiment: Classical monocyte accumulation in peritoneum upon stimulation with TNF; type: in vivo, mouse; settings: CRAMP-deficient mice, local application of CRAMP, unpublished data
[5] = test system: non-classical monocytes; settings: mouse cremaster muscle in vivo
Procedure, shortened: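 Cx3cr1egfp/WT mice, either with intact white cell count or made neutropenic with 1A8 (50µg i.p., 12h before), got TNF (50ng, 12h) intrascrotally. Anti-Ly6C (1µg i.v.) separated subsets, with non-classical monocytes GFP+ only. Cremaster adhesion was quantified by intravital microscopy; n=6.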

[6] = test system: classical monocytes (Ly6C^+); type: in vivo, mouse
[7] = test system: endothelium (baso-apical transport of CRAMP); type: in vivo, mouse; settings: n=4
Procedure, shortened: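 Neutropenic Darc−/− mice (1A8, 50µg/mouse i.p., 8h before stimuli) were injected intrascrotally with TNF (50ng, 4h) plus CRAMP (1µg). Fluorescent beads conjugated with anti-CRAMP antibody were then injected, and immobilised luminal beads were counted by intravital microscopy; n=4.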

[8] = test system: activated CD11b and VLA4 (β1- and β2-integrins) on monocytes; experiment: Integrin activation; type: cell-based, human; settings: LL37 1µg/ml; for Integrin activation on non-classical CD14^+CD16^++ monocytes: MCP-1 50ng/ml, Online Figure V
[9] = test system: human non-classical CD14^+CD16^++ monocytes; type: cell-based; settings: LL37 (1µg) deposited 15 min prior to perfusion; TNF-activated HUVEC; n=6
Procedure, shortened: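 Human non-classical CD14+CD16++ monocytes perfused in a flow chamber over HUVEC monolayers activated with TNF (20ng, 12h); LL37 (1µg) deposited on the monolayer 15 min before perfusion; adherent cells counted; n=6.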

[10] = test system: various T-cells, smooth muscle cells, and epithelial cells; settings: ref [44], [45]; cited from earlier work
[11] = test system: P2X7; settings: LPS-primed monocytes; via P2X7; ref [41]; cited from earlier work
[12] = test system: FPR2; settings: ref [6]; cited from earlier work
[13] = test system: P2X7; experiment: Surface plasmon resonance, receptor proteoliposomes on immobilized LL37; type: binding; settings: LL37 immobilized on CM4 chip; receptor-containing proteoliposomes; not shown
[14] = test system: endothelial adhesion molecules on HUVEC; experiment: Expression of endothelial adhesion molecules on HUVEC; type: cell-based, human; settings: treatment of HUVEC with LL37
[15] = test system: DARC; experiment: Interaction of DARC and LL37; type: binding; settings: Online Figure IV
[16] = test system: monocytes; settings: ref [40]; cited from earlier work
[17] = test system: neutrophils; settings: ref [24]; cited from earlier work

## Cc1ccc2c(c1)C1(CCN(CCc3nc(-c4ccccc4)oc3C)CC1)OC(=O)N2 [RS504393, reference compound]
[1]; RS504393 1µM, P-selectin/ICAM-1 or P-selectin/VCAM-1, n=8
  Effect on MCP1-mediated monocyte adhesion: blocked

## boc-PLPLP
[2]; n=6
  Effect on transendothelial LL37 transportation: did not impact on transendothelial LL37 transportation

## C=C1[C@@H](C)[C@H]2[C@H](Cc3ccccc3)NC(=O)[C@]23OC(=O)/C=C/[C@H](O)CCC[C@@H](C)C/C=C/[C@H]3[C@@H]1O [cytochalasin B]
[2]; n=6
  Effect on transendothelial LL37 transportation: abrogated

## CCCCCCCCCCCCCC(=O)O[C@@H]1[C@@H](C)[C@@]2(O)[C@@H](C=C(CO)C[C@]3(O)C(=O)C(C)=C[C@@H]23)[C@@H]2C(C)(C)[C@]12OC(C)=O [PMA, phorbol-12-myristate-13-acetate, reference compound]
[3]
  ICAM-1 and VCAM-1 binding to classical monocytes: increased binding of ICAM-1 or VCAM-1

## Cc1ccc(C(=O)Nc2ccc(S(=O)(=O)O)c3cc(S(=O)(=O)O)cc(S(=O)(=O)O)c23)cc1NC(=O)c1cccc(NC(=O)Nc2cccc(C(=O)Nc3cc(C(=O)Nc4ccc(S(=O)(=O)O)c5cc(S(=O)(=O)O)cc(S(=O)(=O)O)c45)ccc3C)c2)c1 [suramin]
[2]; n=6
  Effect on transendothelial LL37 transportation: did not impact on transendothelial LL37 transportation

## CRAMP
[4]
  Accumulation of classical monocytes into peritoneum: rescued by local application of CRAMP
[5]
  Adhesion of non-classical monocytes, mouse cremaster: not of non-classical monocytes
[3]
  ICAM-1 and VCAM-1 binding to classical monocytes: increased binding of ICAM-1 or VCAM-1; also recorded: enhances ICAM-1 and VCAM-1 binding to classical monocytes
[6]; Cramp^−/− mice, intrascrotal TNF with CRAMP 1µg vs TNF alone, n=5
  Adhesion of classical monocytes in Cramp^−/− mice: restored the defect in Cramp^−/− mice; also recorded: restores adhesion of classical monocytes
[6]; mouse cremaster muscle in vivo
  Adhesion of classical monocytes, overall statement, mouse cremaster: induce adhesion of classical monocytes
[6]; neutropenic Fpr1^−/− mice, TNF and CRAMP 1µg, n=6
  Adhesion of classical monocytes in Fpr1^−/− mice: resulted in increased adhesion in Fpr1^−/− mice
[6]; neutropenic Fpr2^−/− mice, TNF and CRAMP 1µg, n=6
  Adhesion of classical monocytes in Fpr2^−/− mice: this response was not observed in Fpr2^−/− mice
[7]; neutropenic Darc^−/− mice, TNF 50ng, 4h, and CRAMP 1µg intrascrotal
  Transportation of CRAMP across endothelium in Darc^−/− mice: maintained in Darc^−/− mice
[7]; neutropenic WT mice, TNF 50ng and CRAMP 1µg intrascrotal
  Luminal CRAMP in WT mice: luminal CRAMP was detected 4h after intrascrotal CRAMP injection

## CCCCC[C@@H](O)[C@H]1C(=O)O[C@H](C)[C@@H](O)/C=C/C=C/C=C/C=C/C=C(\C)[C@@H](O)C[C@H](O)C[C@H](O)C[C@H](O)C[C@H](O)C[C@H](O)C[C@@H]1O [filipin]
[2]; n=6
  Effect on transendothelial LL37 transportation: clear-cut decreases of LL37 transcytosis

## COc1cc2c(c(OC)c1OC)-c1ccc(OC)c(=O)cc1[C@@H](NC(C)=O)CC2 [colchicine]
[2]; n=6
  Effect on transendothelial LL37 transportation: abrogated

## MCP1: classical chemokine, CCR2 ligand (CCL2/MCP-1)
[1]
  Monocyte adhesion to P-selectin/ICAM-1 or P-selectin/VCAM-1: strongly enhanced monocyte adhesion
[8]
  Integrin activation on non-classical CD14^+CD16^++ monocytes: not on non-classical CD14^+CD16^++ monocytes
[3]
  ICAM-1 and VCAM-1 binding to classical monocytes: increased binding of ICAM-1 or VCAM-1

## O=C(Nc1ccc([N+](=O)[O-])cc1O)Nc1ccccc1Br [SB225002]
[2]; n=6
  Effect on transendothelial LL37 transportation: did not impact on transendothelial LL37 transportation

## LL37: human cathelicidin; linear peptide; FITC-labelled form used in transport experiment
[9]
  Adhesion of non-classical monocytes, in vitro flow chamber: not of non-classical monocytes
[10]
  Apoptosis: promotes apoptosis in various T-cells, smooth muscle cells, and epithelial cells
[1]
  Monocyte adhesion to P-selectin/ICAM-1 or P-selectin/VCAM-1: strongly enhanced monocyte adhesion
[11]
  Processing and release of IL-1 β: induced processing and release of the potent cytokine IL-1 β
[8]
  Integrin activation on non-classical CD14^+CD16^++ monocytes: not on non-classical CD14^+CD16^++ monocytes
[12]
  Effect of serum on direct chemotactic activity: not affected by serum
[13]
  Binding to P2X7: no interaction with LL37
[14]
  Effect on expression of endothelial adhesion molecules: did not impact on expression of endothelial adhesion molecules
[15]
  Interaction with DARC: could not detect an interaction between DARC and LL37
[2]; 4 °C, n=6
  Transendothelial LL37 transportation at 4°C: abrogated at 4 °C
[2]; time course, antibody-stained surface-bound LL37
  Time until LL37 accumulation on HUVEC surface: ≥ 2 h
[16]
  Production and release of IL8: induces the production and release of IL8 from monocytes
[17]
  Apoptotic cell death in neutrophils: inhibit apoptotic cell death in neutrophils

## CCCCOc1ccc(C(=O)NN2C(=O)c3ccccc3NC2c2ccc(O)cc2)cc1 (stereo not shown) [quin-C7, reference compound]
[8]; quin-C7 1µM, U73122 100nM, classical monocytes, n=4
  Effect on LL37-induced integrin activation: fully abrogated integrin activation induced by LL37
